Results on three molecules are retold here after ChEMBL document CHEMBL1926556, “Synthesis and biological activities of 2-[(heteroaryl)methyl]imidazolines” (Bioorg Med Chem, 2012).

The structures appear in SMILES notation.

In experiment [1] the target is T1, Adrenergic receptor alpha-2 (Rattus norvegicus, UniProt P22086+P19328+P22909).
T1 sequence (P22086 whole entry): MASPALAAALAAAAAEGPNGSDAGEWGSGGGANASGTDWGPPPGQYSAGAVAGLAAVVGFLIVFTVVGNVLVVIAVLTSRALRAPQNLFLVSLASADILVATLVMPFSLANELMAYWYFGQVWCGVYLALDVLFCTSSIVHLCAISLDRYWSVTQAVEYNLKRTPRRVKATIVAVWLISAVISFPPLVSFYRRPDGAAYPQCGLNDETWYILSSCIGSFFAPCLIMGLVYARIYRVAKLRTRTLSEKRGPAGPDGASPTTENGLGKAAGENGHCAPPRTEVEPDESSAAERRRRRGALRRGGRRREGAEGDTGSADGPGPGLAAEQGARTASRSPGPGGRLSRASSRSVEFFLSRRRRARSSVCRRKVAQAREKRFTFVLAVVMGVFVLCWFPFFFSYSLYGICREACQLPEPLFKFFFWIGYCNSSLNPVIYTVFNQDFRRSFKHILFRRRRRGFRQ
T1 sequence (P19328 whole entry): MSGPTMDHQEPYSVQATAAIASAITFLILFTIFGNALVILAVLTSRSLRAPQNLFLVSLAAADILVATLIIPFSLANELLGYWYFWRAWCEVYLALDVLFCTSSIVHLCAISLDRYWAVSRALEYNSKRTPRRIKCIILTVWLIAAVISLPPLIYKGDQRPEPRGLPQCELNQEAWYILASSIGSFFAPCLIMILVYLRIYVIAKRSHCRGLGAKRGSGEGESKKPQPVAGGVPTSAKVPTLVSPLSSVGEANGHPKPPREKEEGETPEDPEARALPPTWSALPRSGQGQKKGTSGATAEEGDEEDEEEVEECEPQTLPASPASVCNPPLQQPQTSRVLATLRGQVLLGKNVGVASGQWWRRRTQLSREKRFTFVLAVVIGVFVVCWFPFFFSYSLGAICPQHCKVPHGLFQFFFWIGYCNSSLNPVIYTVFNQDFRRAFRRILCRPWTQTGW
T1 sequence (P22909 whole entry): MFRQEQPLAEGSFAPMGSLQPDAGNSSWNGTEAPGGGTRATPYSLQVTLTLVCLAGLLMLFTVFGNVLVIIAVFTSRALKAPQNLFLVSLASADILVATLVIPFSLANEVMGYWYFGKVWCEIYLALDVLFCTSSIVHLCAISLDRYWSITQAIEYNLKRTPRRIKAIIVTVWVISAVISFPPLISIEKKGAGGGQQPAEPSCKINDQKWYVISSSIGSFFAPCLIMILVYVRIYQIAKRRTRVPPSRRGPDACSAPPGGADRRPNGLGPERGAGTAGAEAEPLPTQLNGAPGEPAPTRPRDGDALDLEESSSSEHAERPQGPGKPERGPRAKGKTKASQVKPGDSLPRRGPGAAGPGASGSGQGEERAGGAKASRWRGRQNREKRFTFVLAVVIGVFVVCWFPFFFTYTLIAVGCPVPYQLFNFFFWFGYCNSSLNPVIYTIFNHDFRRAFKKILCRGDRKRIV
The experiment can be described thus: Displacement of […] from adrenoceptor alpha2 in Sprague-Dawley rat brain membranes after 45 mins by scintillation counting. In kind it is cell membranes, Membrane. The method, boiled down:
(§1)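 Crude P2 membranes from male Sprague–Dawley rat brain (250–280 g), 0.2–0.3 mg protein. Radioligand 1 nM: [3H]2BFI for I2, [3H]prazosin for α1, [3H]RX821002 for α2. Non-specific binding defined by 10 µM BU224 (I2), 10 µM phenylephrine (α1) or 10 µM rauwolscine (α2). 11 concentrations from 0.01 nM to 100 µM, triplicate, 45 min at RT. Filtration and scintillation counting; Ki by Cheng–Prusoff.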
(In general: Loss of bound radioactivity is the signal in a displacement assay; it reports binding, not function.)

Experiment [2] concerns the target T2, Alpha-2A adrenergic receptor (Homo sapiens) (UniProt P08913).
T2 sequence (whole entry): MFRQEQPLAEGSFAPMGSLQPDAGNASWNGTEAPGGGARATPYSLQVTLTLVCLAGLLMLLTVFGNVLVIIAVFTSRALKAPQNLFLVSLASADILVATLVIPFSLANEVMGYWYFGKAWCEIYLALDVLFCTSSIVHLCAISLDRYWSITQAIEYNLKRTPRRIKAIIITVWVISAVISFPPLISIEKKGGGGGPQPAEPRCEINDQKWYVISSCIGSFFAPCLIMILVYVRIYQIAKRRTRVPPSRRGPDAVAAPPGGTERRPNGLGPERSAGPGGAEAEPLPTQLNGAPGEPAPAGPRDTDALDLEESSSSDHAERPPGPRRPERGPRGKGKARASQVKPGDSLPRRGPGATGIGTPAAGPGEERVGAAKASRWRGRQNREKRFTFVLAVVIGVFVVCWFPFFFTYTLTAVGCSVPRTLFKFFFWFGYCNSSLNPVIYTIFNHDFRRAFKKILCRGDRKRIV
The experiment can be described thus: Agonist activity at human adrenoceptor alpha2A expressed in CHOK1 cells assessed as stimulation of agonist-induced [35S]GTPgammaS binding by scintillation counting assay relative to noradrenaline. In kind it is functional, cell-based. The conditions noted are these: CHO-K1. The method, boiled down:
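Membranes from CHO-K1 cells stably expressing human α2A-adrenoceptor; 5 µg protein incubated with serial dilutions of agonist and 0.1 nM [35S]GTPγS in Tris buffer pH 7.4 with 1 µM GDP, MgCl2, NaCl, 30 min at RT. Filtered and counted by scintillation. EC50 and intrinsic activity relative to noradrenaline; means from 3 independent experiments.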
A general note: GTPγS resists hydrolysis and so accumulates on activated G proteins.

Experiment [3] in a line: Displacement of [3H]BFI from imidazoline I2 receptor in Sprague-Dawley rat brain membranes after 45 mins by scintillation counting. In kind it is cell membranes, Membrane. The method, boiled down: as §1
In experiment [4] the target is T3, Alpha-2A adrenergic receptor (Homo sapiens, UniProt P08913).
T3 sequence (P08913 whole entry): T2 sequence (whole entry)
The experiment can be described thus: Agonist activity at human adrenoceptor alpha2A expressed in CHOK1 cells assessed as stimulation of agonist-induced [35S]GTPgammaS binding by scintillation counting. In kind it is functional, cell-based, CHO-K1. Put shortly:
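Membranes from CHO-K1 cells stably expressing human α2A-adrenoceptor; 5 µg protein incubated with serial dilutions of agonist and 0.1 nM [35S]GTPγS in Tris buffer pH 7.4 with 1 µM GDP, MgCl2, NaCl, 30 min at RT. Filtered and counted by scintillation.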

The target of experiment [5] is Nischarin (Rattus norvegicus, UniProt Q4G017). The experiment is described as follows: Displacement of [3H]clonidine from imidazoline I1 receptor in Sprague-Dawley rat kidney membranes after 45 mins by scintillation counting. In kind it is cell membranes, Membrane. The method, boiled down: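 Crude P2 membranes from male Sprague–Dawley rat kidney, 0.2–0.5 mg protein. […] Specific binding defined by 10 µM rilmenidine. 11 concentrations from 0.01 to 100 µM, 50 mM Tris-HCl pH 7.4, 45 min at RT. Filtration and scintillation counting; IC50.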
Chain of Nischarin (Q4G017 whole entry): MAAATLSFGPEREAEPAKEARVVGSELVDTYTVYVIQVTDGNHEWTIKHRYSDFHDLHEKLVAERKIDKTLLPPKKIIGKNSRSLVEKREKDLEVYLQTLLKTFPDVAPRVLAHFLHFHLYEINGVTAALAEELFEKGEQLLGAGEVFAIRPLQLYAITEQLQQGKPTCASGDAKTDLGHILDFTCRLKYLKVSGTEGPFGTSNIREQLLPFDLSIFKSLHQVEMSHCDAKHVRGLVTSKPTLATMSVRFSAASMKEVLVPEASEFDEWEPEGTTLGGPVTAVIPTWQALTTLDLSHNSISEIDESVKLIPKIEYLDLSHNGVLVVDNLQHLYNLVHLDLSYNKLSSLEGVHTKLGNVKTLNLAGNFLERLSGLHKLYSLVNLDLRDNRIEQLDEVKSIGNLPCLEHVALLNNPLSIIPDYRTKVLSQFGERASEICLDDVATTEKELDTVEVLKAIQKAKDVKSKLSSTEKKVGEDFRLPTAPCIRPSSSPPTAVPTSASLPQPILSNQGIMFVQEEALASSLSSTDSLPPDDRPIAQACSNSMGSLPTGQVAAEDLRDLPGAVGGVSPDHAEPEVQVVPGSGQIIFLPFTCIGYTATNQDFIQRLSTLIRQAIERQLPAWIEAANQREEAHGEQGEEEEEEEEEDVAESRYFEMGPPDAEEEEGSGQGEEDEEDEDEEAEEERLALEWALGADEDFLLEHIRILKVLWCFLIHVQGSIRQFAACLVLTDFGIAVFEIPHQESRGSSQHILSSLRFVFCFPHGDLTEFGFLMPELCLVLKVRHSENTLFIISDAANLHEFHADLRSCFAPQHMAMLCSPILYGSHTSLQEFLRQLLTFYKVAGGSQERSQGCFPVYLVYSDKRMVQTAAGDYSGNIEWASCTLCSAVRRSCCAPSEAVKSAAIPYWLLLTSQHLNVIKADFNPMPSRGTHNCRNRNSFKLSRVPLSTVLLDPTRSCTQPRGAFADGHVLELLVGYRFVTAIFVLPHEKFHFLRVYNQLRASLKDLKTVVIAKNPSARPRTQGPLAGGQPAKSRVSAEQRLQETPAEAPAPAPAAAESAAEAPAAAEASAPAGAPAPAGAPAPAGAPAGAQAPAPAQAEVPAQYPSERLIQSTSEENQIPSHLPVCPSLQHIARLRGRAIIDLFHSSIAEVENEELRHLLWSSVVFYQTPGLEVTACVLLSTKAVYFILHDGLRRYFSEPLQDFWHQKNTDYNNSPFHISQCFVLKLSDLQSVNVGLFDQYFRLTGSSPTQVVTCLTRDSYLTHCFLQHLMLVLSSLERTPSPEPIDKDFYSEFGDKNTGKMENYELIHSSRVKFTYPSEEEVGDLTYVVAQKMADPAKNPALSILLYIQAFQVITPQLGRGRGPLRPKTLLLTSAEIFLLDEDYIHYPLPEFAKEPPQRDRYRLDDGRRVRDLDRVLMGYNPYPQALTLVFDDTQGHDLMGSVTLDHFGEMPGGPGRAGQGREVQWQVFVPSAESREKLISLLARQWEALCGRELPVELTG

As usually defined, the Ki is a dissociation constant, usually derived from enzyme kinetics or from competition with a known ligand. A word on the Emax: it is the greatest response seen or fitted, relative to the assay's reference. Broadly, the EC50 is the midpoint of the concentration-response curve. The IC50 is the point on the concentration scale where inhibition reaches its midpoint. A lower IC50 goes with greater potency.

Regarding `Cl.Clc1cccc2cnn(CC3=NCCN3)c12`, the results for the Ki in experiment [1] and in experiment [3] were 0.0064 µM and 0.554 µM, respectively. For the same molecule, the Emax in experiment [2] came out at 7.4%. Moreover, the EC50 in experiment [4] came out at 16.6 µM. For the same molecule, the IC50 in experiment [5] amounted to 0.856 µM.

As to `Cl.c1ccc2c(c1)cnn2CC1=NCCN1`, the inhibitory constant (Ki) in experiment [1] is 0.0185 µM; in experiment [3], 42.2 µM. For the same molecule, in experiment [2], the Emax came out at 6.3%. The EC50 in experiment [4] came to 4.5 µM. The molecule also gave an IC50 in experiment [5] of 19.4 µM.

As to `Cc1cccc2cnn(CC3=NCCN3)c12.Cl`, the inhibition constant Ki in experiment [1] was determined as 0.607 µM; in experiment [3] it was 6.84 µM. For the same molecule, the Emax in experiment [2] was 6.3%. Besides, in experiment [4], the EC50 came out at 17.4 µM. The molecule also registered a half-inhibitory concentration (IC50) in experiment [5] of 96.4 µM.
